PolyA inh – polyadenylation inhibitors in yeast reporter cells, primary screen, luminescence, S. cerevisiae; S. cerevisiae SKY197-pL101 polyadenylation reporter, beta-gal luminescence; efflux-impaired pdr1/pdr3 knockout yeast; score 100 = 6 SD above DMSO; activity score, % at 12 µM; 300,000 tested, 0.02% active; AID 1875, 2009;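 active means lowest replicate activity score at least 50, where 100 means six control SD above control mean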;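 further: yeast exposed to compound for 9 h at 30 °C; higher score means more reporter readthrough which indicates perturbed polyadenylation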
procasp3 activ – activators of human procaspase-3 D3A mutant, primary screen, biochemical, absorbance, PC-3 D3A mutant, single concentration; Caspase-3 (Homo sapiens), P42574; recombinant procaspase-3 D3A, Ac-DEVD-pNA absorbance 405 nm; activation, % at 8.5 µM; 330,000 tested, 0.11% active; AID 463141, 2010;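 active means activation above the mean of all tested compounds plus 3 SD, cut at about 21% in these data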;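 further: 0% = DMSO alone and 100% = DMSO wells spiked with extra 5 µM PC-3 D3A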
Target sequence (P42574 whole entry D9A/D28A/D175A): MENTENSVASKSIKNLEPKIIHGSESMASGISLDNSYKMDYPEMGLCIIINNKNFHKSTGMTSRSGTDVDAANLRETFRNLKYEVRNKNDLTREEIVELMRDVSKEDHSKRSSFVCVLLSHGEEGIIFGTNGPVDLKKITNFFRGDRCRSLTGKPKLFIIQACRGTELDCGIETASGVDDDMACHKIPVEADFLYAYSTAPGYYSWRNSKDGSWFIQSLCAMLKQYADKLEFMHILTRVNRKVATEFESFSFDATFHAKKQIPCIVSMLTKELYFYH
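Assay system – Procaspase-3 D3A mutant · Benchmarks – DMSO low control, extra-enzyme high control · Technique – 405 nm absorbance of p-nitroaniline, reads at 0 and 120 min · Doses – 8.5 µM nominal · Measure – % activation between DMSO and enzyme-spiked controls · Also added – Ac-DEVD-pNA chromogenic peptide substrate · Schedule – 1 h compound preincubation, 2 h substrate hydrolysis at 25 °C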
Neddyl block – inhibitors of cullin neddylation, primary screen, biochemical, TR-FRET, uHTS, NAE and Ubc12 | calls only at 25 µM | 360,000 tested, 0.58% active; in the data active means inhibition above about 36%
proCasp7 act – procaspase-7 activators, primary screen, counter-screen for procaspase-3 activator project, biochemical, absorbance, HTS, human. Caspase-7 (Homo sapiens), P55210. recombinant procaspase-7, Ac-DEVD-pNA absorbance 405 nm; D23A/D198A/D206A triple mutant, cannot self-cleave; scale: DMSO 0, 5 µM enzyme 100. 330,000 tested, 0.093% active. activation, % at 8.5 µM. AID 463210, 2010;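 active means percent activation above the screen-wide mean plus 3 SD, cut at about 25% in these data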
Target sequence (P55210 whole entry D23A/D198A/D206A): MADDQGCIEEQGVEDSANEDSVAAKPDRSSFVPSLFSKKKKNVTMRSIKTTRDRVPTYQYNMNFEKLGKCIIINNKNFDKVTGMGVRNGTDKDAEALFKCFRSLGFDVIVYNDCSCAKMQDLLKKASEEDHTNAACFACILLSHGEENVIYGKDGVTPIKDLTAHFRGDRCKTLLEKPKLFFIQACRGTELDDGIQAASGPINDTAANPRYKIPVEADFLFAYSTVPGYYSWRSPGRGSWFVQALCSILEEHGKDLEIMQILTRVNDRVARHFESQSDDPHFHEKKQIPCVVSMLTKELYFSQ
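Assay system: Uncleavable procaspase-7 mutant enzyme / Input: 2 µM procaspase-7 mutant as dispensed / Dosing: single nominal 8.5 µM compound dose, 0.8% DMSO final / Timing: 1 h enzyme–compound preincubation and 2 h substrate reaction, both 25 °C / Detection: p-Nitroaniline absorbance at 405 nm, read at 0 and 120 min / Replication: singlicate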
VIM-2 inh – VIM-2 metallo-beta-lactamase inhibitors, primary screen, biochemical, epi-absorbance readout, Pseudomonas aeruginosa enzyme. purified VIM-2, nitrocefin hydrolysis, epi-absorbance fluorescence. inhibition, % at 5.6 µM. 290,000 tested, 0.89% active. AID 1527, 2009;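 active means inhibition above the mean of all tested compounds plus 3 SD, cutoff set per screening run, cut at about 7.5% in these data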;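 further: red hydrolysis product quenches plate fluorescence so inhibitors raise well fluorescence; 0% = enzyme with DMSO and 100% = DMSO without enzyme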
IMP-1 inh-1 – IMP-1 metallo-beta-lactamase inhibitors, primary screen, biochemical, epi-absorbance readout, Pseudomonas aeruginosa enzyme | purified IMP-1, nitrocefin hydrolysis, epi-absorbance fluorescence | inhibition, % at 5.6 µM | 290,000 tested, 0.45% active;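 active means inhibition above the mean plus 3 SD of all compounds in the same screening run, cut at about 4.5% in these data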;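 further: 0% = IMP-1 with DMSO and 100% = DMSO wells lacking enzyme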
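System: purified IMP-1; amount: IMP-1 0.2 nM before substrate addition; compound: single dose, 5.6 µM; times: 25 °C, 15 min preincubation, 25 min reaction; signal: Epi-absorbance via hydrolysed-nitrocefin quenching of white-plate fluorescence, 480/530 nm, EDTA stop; benchmarks: DMSO with and without IMP-1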
IMP-1 inh-2 – IMP-1 metallo-beta-lactamase inhibitors, confirmation, selectivity assay for selective VIM-2 inhibitor project, biochemical, epi-absorbance readout, triplicate | shares compounds with VIM-2 inh | AID 1856, 2009 | purified IMP-1, nitrocefin hydrolysis, epi-absorbance fluorescence | 1,300 tested, under 10 active | inhibition, % at 5.6 µM; call rule not given here;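 further: 0% = enzyme with vehicle and 100% = vehicle without enzyme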
VIM-2 FRET inh – VIM-2 inhibitors in FRET format, confirmation, artefact control for selective VIM-2 inhibitor project, biochemical, epi-absorbance artifact exclusion | shares compounds with VIM-2 inh | purified VIM-2, CCF2 FRET substrate hydrolysis | inhibition, % at 5.6 µM | 1,300 tested, 23% active | AID 1857, 2009;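 active means inhibition above the mean of all tested compounds plus 3 SD, cut at about 19% in these data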;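 further: 0% = VIM-2 plus DMSO and 100% = no enzyme wells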
TEM-1 inh – TEM-1 serine beta-lactamase inhibitors, counter-screen for VIM-2 inhibitor project, biochemical, epi-absorbance, HTS; shares compounds with VIM-2 inh; Purified TEM-1, nitrocefin hydrolysis, epi-absorbance fluorescence; inhibition, % at 5.6 µM; 1,300 tested, 3% active;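 active means inhibition above that campaign's mean inhibition plus 3 SD, cut at about 0.46% in these data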;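 further: 0% = TEM-1 with DMSO and 100% = TEM-1 with 100 µM potassium clavulanate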
VIM-2 confirm 2 – VIM-2 metallo-beta-lactamase inhibitors, confirmation, biochemical, epi-absorbance, hits shared with IMP-1 screen. 1,300 tested, 96% active. purified VIM-2, nitrocefin hydrolysis. shares compounds with VIM-2 inh. inhibition, % at 5.6 µM;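 active means inhibition of the VIM-2 beta-lactamase enzyme above about 11% from the earlier first-round screen, limit read from the data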;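 further: 0% = VIM-2 with DMSO and 100% = buffer wells without enzyme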
* hit, by the source's call; i = inactive; . = not tested or not shown. A selection: hits, their analogues and other compounds. The true share with any hit is near 1.7%.

SMILES	PolyA inh	procasp3 activ	Neddyl block	proCasp7 act	VIM-2 inh	IMP-1 inh-1	IMP-1 inh-2	VIM-2 FRET inh	TEM-1 inh	VIM-2 confirm 2
CCNC(=O)COC(=O)CCC(=O)c1cccs1	14	5	i	-4	-6	-3	.	.	.	.
CC(C)Cn1c(-c2nn(C)cc2Cl)n[nH]c1=S	-3	-1	i	0	3	-5	.	.	.	.
COc1cccc(-c2coc3c(C)c4oc(=O)c(CCC(=O)O)c(C)c4cc23)c1	13	7	i	8	15*	-3	-3	6	-10	22*
Cc1ccc(-c2nnn(CC(=O)N(c3ccccc3F)C(CC(C)C)C(=O)NCC3CCCO3)n2)cc1 (stereo unspecified)	23	-8	i	1	-2	-2	.	.	.	.
COc1cccc(OCC(O)CN2CCC(CN3C(=O)c4cccc5cccc(c45)C3=O)CC2)c1 (stereo unspecified)	-4	-7	i	18	14*	-1	-4	-1	-4	22*
Cc1cc(NCCCn2ccnc2)n2c(nc3ccccc32)c1C#N	12	-3	.	-2	82*	-3	-2	-13	-7	89*
Cc1c(OC(C)C(=O)NCCCN2CCOCC2)ccc2c3c(c(=O)oc12)CCC3 (stereo unspecified)	27	3	i	18	24*	-2	-3	-1	-10	33*
NNC(=O)CCc1c[nH]c2ccccc12	12	0	i	-6	-3	-1	.	.	.	.
CCc1cc(=O)oc2cc(C)cc(OC(C)C(=O)NCc3ccncc3)c12 (stereo unspecified)	-2	-7	.	2	6	-1	.	.	.	.
O=C1Nc2cc(C(=O)NCCN3CCCCCC3)ccc2S/C1=C/c1ccccc1F	.	.	i	.	.	.	.	.	.	.
CCc1ccccc1NC(=O)C1=CN2CCS(=O)(=O)N=C2C=C1	.	.	i	.	.	.	.	.	.	.
O=C(c1ccc(N2CCNCC2)cc1)c1cccnc1	17	2	i	-4	16*	-1	-4	-1	-4	43*
O=C1S/C(=C\C=C\c2ccco2)C(=O)N1c1ccccc1	-7	-12	i	-7	-2	3	.	.	.	.
COc1ccccc1CNC(=O)N1CCN(c2ccccc2)CC1	-13	1	i	-2	-1	-3	.	.	.	.
Cc1ccc(-c2nn(-c3ccccc3)cc2/C=N/NC(=O)c2ccncc2)o1	-13	-6	i	-12	-6	-4	.	.	.	.
COc1ccc(Cn2nnnc2CN(CCCN2CCOCC2)Cc2cc3cc(OC)ccc3[nH]c2=O)cc1	-7	3	i	8	-7	-2	.	.	.	.
O=C(NN1C(=O)c2ccccc2NC1c1ccco1)c1ccccc1 (stereo unspecified)	-2	2	i	3	-3	-2	.	.	.	.
Cc1nnc2c(SC(C)C)nc3ccccc3n12	-2	7	i	11	14*	-4	-2	0	-5	22*
CC1=Nc2ccc(C)cc2/C1=C/c1c(N)n2nc(CC(=O)N3CCOCC3)sc2nc1=O	5	2	i	-6	12*	-1	-3	22*	-9	16*
Cc1ccc(S(=O)(=O)N2CCCC2CNC(=O)C(=O)Nc2ccc(F)cc2)cc1 (stereo unspecified)	12	-3	i	2	.	.	.	.	.	.
Cc1c(OC(C)C(=O)N2C[C@H]3C[C@@H](C2)c2cccc(=O)n2C3)ccc2c3c(c(=O)oc12)CCC3 (stereo partly specified)	0	3	i	-6	6	-1	.	.	.	.
O=C(O)c1ccccc1Sc1ncnc2sc3c(c12)CCC3	-14	3	i	13	29*	-2	-4	61*	-6	37*
Cc1c(C)c2cc(Cl)c(OCC(=O)NC3CC(C)(C)NC(C)(C)C3)cc2oc1=O	11	5	i	6	16*	-1	-3	3	-5	22*
N#Cc1c2c(c(NCCCN3CCOCC3)n3c1nc1ccccc13)CCC2	14	-7	.	1	14*	-1	-2	-6	-9	38*
CCCC[C@@H](CNC)NC[C@H](Cc1ccc(O)cc1)NCCc1ccc(OCC)cc1	-16	2	i	-8	67*	1	-3	-3	-6	70*
SMILES	PolyA inh	procasp3 activ	Neddyl block	proCasp7 act	VIM-2 inh	IMP-1 inh-1	IMP-1 inh-2	VIM-2 FRET inh	TEM-1 inh	VIM-2 confirm 2
CC(C)Oc1cccc(C(=O)NC(=S)Nc2ccc(N3CCN(C)CC3)cc2)c1	-3	-20	i	-17	56*	1	-3	-2	-9	70*
CC(C)Nc1ncnc2c1ncn2[C@H]1CN(Cc2ccco2)C[C@@H](CO)O1	.	.	i	.	.	.	.	.	.	.
CCc1c(C)nc2ncnn2c1NCCc1ccc(OC)c(OC)c1	-9	-3	i	13	34*	-1	-2	-2	-4	55*
O=c1nc2ccc(Cl)cn2c2ccc(S(=O)(=O)N3CCCCC3)cc12	7	-7	.	3	6	0	.	.	.	.
CNc1oc(-c2cccs2)nc1C#N	28	-2	.	8	1	0	.	.	.	.
CCN1CCN(C(=O)C2CCC(=O)N(Cc3cccc(C(F)(F)F)c3)C2)CC1 (stereo unspecified)	13	5	i	3	27*	-1	-4	-1	-6	2
CN1CCN(C(=O)CCn2c(=O)c3cccn3c3cccnc32)CC1	-4	6	i	18	14*	-1	-4	-2	-6	26*
CCOC(=O)c1c(-c2ccc(-c3ccccc3)cc2)csc1NC(=O)CNCCN(C)C	-7	6	i	-6	17*	-3	-4	-11	-6	27*

Bioassay records as filed in PubChem.
